Results on 29 compounds are retold here after ChEMBL document CHEMBL4819005, “Design, synthesis, and in vitro and in vivo anti-angiogenesis study of a novel vascular endothelial growth factor receptor-2 (VEGFR-2) inhibitor based on 1,2,3-triazole scaffold” (Eur J Med Chem, 2021).

Activity calls are given as the source filed them. The rule behind the calls is not given here. A value given as a limit tells only on which side of the number the result lay.

The target in assay [1] is Vascular endothelial growth factor receptor 2 (Homo sapiens, UniProt P35968). Kind of assay: Inhibition of recombinant human His-tagged VEGFR2 expressed in Baculovirus expression system using ADP-Glo as substrate measured after 30 mins in presence of ATP by ADP-Glo kinase assay. On the technique in general: ADP-Glo turns the ADP formed in a reaction into a luminescent signal.

The subject of a further assay is HT-29. Description: cells. The note with it: Homo sapiens, HT-29, 24 h.
The next assay relates to MKN-45. Kind of assay: cells. To be noted: Homo sapiens, MKN-45, 24 h.
Assay [2] concerns HUVEC. Kind of assay: cells. The note with it: Homo sapiens, 24 h.
The subject of assay [3] is HUVEC. Kind of assay: Anti-angiogenesis activity against HUVEC cells assessed as inhibition of cell migration measured after 24 hrs by Transwell assay. To be noted: Homo sapiens, dose 0.2-0.8 µM. The assay is classed as functional, cell-based. A digest of the protocol: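 HUVECs pretreated 24 h in serum-free DMEM with 0, 0.2, 0.4 or 0.8 μM compound, then counted. 1×10^4 cells placed in upper transwell chamber (8 µm pores), lower chamber DMEM with 20% serum. After 24 h, filters fixed in methanol and stained with 0.1% crystal violet. Migrated cells on lower surface counted by microscopy.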

Assay [4] deals with HUVEC. Description: Anti-angiogenesis activity against HUVEC cells assessed as inhibition of tube formation at 0.2 to 0.8 uM measured after 6 hrs by microscopic method. The assay is classed as functional, cell-based. The note with it: Homo sapiens, dose 0.2-0.8 µM. Summed up: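 HUVECs exposed to 0, 0.2, 0.4 or 0.8 μM compound, then collected. 1×10⁴ cells seeded on Matrigel and cultured 6 h. Tubes photographed under microscope and total tube length quantified.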

Assay [5] is filed under the species Danio rerio. To be noted: dose 40.0 mg/L, time 24.0 hrs.
The species named for assay [6] is Danio rerio. The note with it: dose 20.0 mg/L, time 24.0 hrs.

Sequence of Vascular endothelial growth factor receptor 2 (P35968 whole entry): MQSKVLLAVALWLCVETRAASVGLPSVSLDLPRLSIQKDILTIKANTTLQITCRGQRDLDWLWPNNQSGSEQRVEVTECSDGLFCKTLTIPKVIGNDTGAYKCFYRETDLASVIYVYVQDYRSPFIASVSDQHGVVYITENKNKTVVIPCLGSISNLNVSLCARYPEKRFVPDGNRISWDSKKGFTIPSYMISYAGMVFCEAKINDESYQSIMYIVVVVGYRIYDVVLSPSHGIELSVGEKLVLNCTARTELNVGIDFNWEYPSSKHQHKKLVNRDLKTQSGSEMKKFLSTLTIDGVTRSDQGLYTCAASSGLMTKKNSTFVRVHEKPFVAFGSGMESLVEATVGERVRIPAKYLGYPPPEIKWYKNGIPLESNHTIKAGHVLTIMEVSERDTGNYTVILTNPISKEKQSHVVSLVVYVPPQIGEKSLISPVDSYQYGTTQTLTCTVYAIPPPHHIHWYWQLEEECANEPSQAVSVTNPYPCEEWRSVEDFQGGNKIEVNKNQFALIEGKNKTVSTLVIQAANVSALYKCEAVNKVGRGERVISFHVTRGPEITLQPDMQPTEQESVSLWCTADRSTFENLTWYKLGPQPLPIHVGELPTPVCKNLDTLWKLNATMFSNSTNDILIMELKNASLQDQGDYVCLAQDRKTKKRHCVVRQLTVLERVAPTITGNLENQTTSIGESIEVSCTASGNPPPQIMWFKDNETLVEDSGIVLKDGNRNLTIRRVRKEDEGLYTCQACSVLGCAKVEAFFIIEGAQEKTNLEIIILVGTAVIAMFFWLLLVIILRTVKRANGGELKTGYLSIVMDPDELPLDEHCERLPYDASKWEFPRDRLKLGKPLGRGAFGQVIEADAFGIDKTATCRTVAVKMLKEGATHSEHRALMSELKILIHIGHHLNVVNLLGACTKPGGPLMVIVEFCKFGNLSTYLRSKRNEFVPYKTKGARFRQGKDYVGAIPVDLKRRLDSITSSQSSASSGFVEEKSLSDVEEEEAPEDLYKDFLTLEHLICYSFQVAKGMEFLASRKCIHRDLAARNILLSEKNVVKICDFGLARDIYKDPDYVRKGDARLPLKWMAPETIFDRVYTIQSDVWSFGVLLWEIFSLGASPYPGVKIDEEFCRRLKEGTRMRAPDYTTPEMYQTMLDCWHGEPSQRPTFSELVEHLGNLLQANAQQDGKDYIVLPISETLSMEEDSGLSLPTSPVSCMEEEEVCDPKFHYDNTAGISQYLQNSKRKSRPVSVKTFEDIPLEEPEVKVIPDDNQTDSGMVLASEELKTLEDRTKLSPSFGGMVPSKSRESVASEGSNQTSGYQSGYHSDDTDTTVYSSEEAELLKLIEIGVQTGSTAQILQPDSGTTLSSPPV

With `O=C1Nc2ccc(F)cc2/C1=C/c1ccc(-c2cn(-c3ccc(F)cc3)nn2)cc1`, the IC50 in assay [1] is 0.193 µM; with HT-29 it was > 20 µM; in the assay with MKN-45 it was > 20 µM; in the assay with HUVEC [2] it was > 20 µM.
For the compound `Cc1ccc(-n2cc(-c3ccc(/C=C4\C(=O)Nc5ccccc54)cc3)nn2)cc1`, the Activity entry in the assay on HUVEC [3] and in the assay on HUVEC [4] was “Dose-Dependent Effect” throughout. The inhibition result in the assay listed under Danio rerio [5] and in the assay filed under Danio rerio [6] was “Active” throughout. In addition, the IC50 in the assay with HT-29 worked out at 1.61 µM; with MKN-45, 1.92 µM; in the assay with HUVEC [2], 7.94 µM.
In the case of `O=C1Nc2ccccc2/C1=C/c1ccc(-c2cn(-c3ccc(Cl)cc3)nn2)cc1`, the IC50 in assay [1] came to 0.163 µM; with HT-29 it was 14 µM; in the assay on MKN-45 it was 16.2 µM; in the assay on HUVEC [2], 18.2 µM.
`O=C1Nc2ccccc2/C1=C/c1ccc(-c2cn(-c3ccccc3)nn2)cc1`: the concentration for half-maximal inhibition (IC50) was determined as 7.07 µM in the assay on HT-29, 11.6 µM in the assay with MKN-45 and 12.7 µM in the assay on HUVEC [2].
For `N#Cc1ccc(-n2cc(-c3ccc(C=C4C(=O)Nc5ccccc54)cc3)nn2)cc1`, the concentration for half-maximal inhibition (IC50) was 0.179 µM in assay [1], 15.8 µM in the assay with HT-29, > 20 µM with MKN-45 and > 20 µM in the assay on HUVEC [2].
For the compound `O=C1Nc2ccccc2/C1=C/c1ccc(-c2cn(-c3cccc(F)c3)nn2)cc1`, the half-maximal inhibitory concentration (IC50) in assay [1] is > 0.2 µM; in the assay with HT-29 it was > 20 µM; in the assay on MKN-45, > 20 µM; with HUVEC [2] it was > 20 µM.
`Cc1cccc(-n2cc(-c3ccc(/C=C4\C(=O)Nc5ccc(F)cc54)cc3)nn2)c1`: the 50% inhibitory concentration (IC50) in the assay on HT-29 was 7.32 µM; in the assay with MKN-45 it was 6.81 µM; with HUVEC [2], 9.88 µM.
On the same counts, the results for `Cc1ccc(-n2cc(-c3ccc(/C=C4\C(=O)Nc5ccc(F)cc54)cc3)nn2)cc1` are 3.98 µM, 34.6 µM and 13.8 µM.
Turning to `N#Cc1ccccc1-n1cc(-c2ccc(/C=C3\C(=O)Nc4ccccc43)cc2)nn1`, the IC50 stood at 0.169 µM in assay [1], 14.4 µM in the assay with HT-29, 14.6 µM with MKN-45 and 19.7 µM in the assay with HUVEC [2].
For `O=C1Nc2ccccc2/C1=C/c1ccc(-c2cn(-c3ccccc3F)nn2)cc1`, the IC50 was determined as 0.115 µM in assay [1], 10.5 µM in the assay with HT-29, 12.5 µM in the assay with MKN-45 and 19.3 µM with HUVEC [2].
On the same counts, the results for `O=C1Nc2ccc(F)cc2/C1=C/c1ccc(-c2cn(-c3ccccc3Cl)nn2)cc1` are 0.12 µM, 5.95 µM, 7.54 µM and 18.2 µM.
Regarding `N#Cc1ccccc1-n1cc(-c2ccc(C=C3C(=O)Nc4ccc(F)cc43)cc2)nn1`, the half-inhibitory concentration (IC50) in assay [1] was 0.187 µM; in the assay with HT-29 it was 14 µM; in the assay with MKN-45, 15.2 µM; in the assay with HUVEC [2] it was > 20 µM.
The matching figures for `O=C1Nc2ccc(F)cc2/C1=C/c1ccc(-c2cn(-c3ccc(Cl)c(C(F)(F)F)c3)nn2)cc1`: 0.169 µM, 16.5 µM, > 20 µM and > 20 µM.
For `CCN(CC)CCNC(=O)c1c(C)[nH]c(/C=C2\C(=O)Nc3ccc(F)cc32)c1C` [SUNITINIB], the half-inhibitory concentration (IC50) in the assay with HT-29 came to 10.3 µM; with MKN-45, 9.25 µM; in the assay with HUVEC [2] it was 6.37 µM.
`N#Cc1ccc(-n2cc(-c3ccc(C=C4C(=O)Nc5ccc(F)cc54)cc3)nn2)cc1`: the 50% inhibitory concentration (IC50) in assay [1] is 0.19 µM; in the assay on HT-29, > 20 µM; in the assay with MKN-45 it was > 20 µM; in the assay on HUVEC [2], > 20 µM.
For the compound `O=C1Nc2ccccc2/C1=C/c1ccc(-c2cn(-c3ccc(F)cc3)nn2)cc1`, the IC50 is 0.199 µM in assay [1], 17.7 µM in the assay with HT-29, 16.7 µM in the assay on MKN-45 and 14.7 µM in the assay on HUVEC [2].
On the same counts, the results for `N#Cc1cccc(-n2cc(-c3ccc(/C=C4\C(=O)Nc5ccc(F)cc54)cc3)nn2)c1` are 0.193 µM, > 20 µM, > 20 µM and > 20 µM.
On the same counts, the results for `O=C1Nc2ccc(F)cc2/C1=C/c1ccc(-c2cn(-c3cccc(Cl)c3)nn2)cc1` are 0.186 µM, 10.5 µM, 14.1 µM and 19.4 µM.
On the same counts, the results for `O=C1Nc2ccc(F)cc2/C1=C/c1ccc(-c2cn(-c3cccc(F)c3)nn2)cc1` are 0.171 µM, 13 µM, 8.19 µM and 17.2 µM.
Take `O=C1Nc2ccc(F)cc2C1=Cc1ccc(-c2cn(-c3ccc(Cl)cc3)nn2)cc1`: the half-inhibitory concentration (IC50) was 0.17 µM in assay [1], 11.2 µM in the assay on HT-29, 15.8 µM in the assay with MKN-45 and 19.6 µM in the assay with HUVEC [2].
The matching figures for `O=C1Nc2ccccc2/C1=C/c1ccc(-c2cn(-c3ccc(Cl)c(C(F)(F)F)c3)nn2)cc1`: 0.108 µM, 9.67 µM, 8.89 µM and > 20 µM.
For the compound `Cc1ccccc1-n1cc(-c2ccc(/C=C3\C(=O)Nc4ccccc43)cc2)nn1`, the IC50 turned out to be 0.111 µM in assay [1], 8.71 µM in the assay with HT-29, 9.77 µM with MKN-45 and 14.7 µM with HUVEC [2].
On the same counts, the results for `O=C1Nc2ccccc2/C1=C/c1ccc(-c2cn(-c3cccc(Cl)c3)nn2)cc1` are > 0.2 µM, > 20 µM, > 20 µM and > 20 µM.
Consider `Cc1cccc(-n2cc(-c3ccc(/C=C4\C(=O)Nc5ccccc54)cc3)nn2)c1`, for which the IC50 with HT-29 was found to be 3.94 µM; in the assay with MKN-45, 4.69 µM; with HUVEC [2], 13.7 µM.
The matching figures for `O=C1Nc2ccc(F)cc2C1=Cc1ccc(-c2cn(-c3ccccc3)nn2)cc1`: 8.12 µM, 11.1 µM and 13.7 µM.
Turning to `N#Cc1cccc(-n2cc(-c3ccc(/C=C4\C(=O)Nc5ccccc54)cc3)nn2)c1`, the concentration for half-maximal inhibition (IC50) in assay [1] is > 0.2 µM; in the assay with HT-29, > 20 µM; in the assay with MKN-45 it was > 20 µM; with HUVEC [2] it was > 20 µM.
On to `O=C1Nc2ccccc2/C1=C/c1ccc(-c2cn(-c3ccccc3Cl)nn2)cc1`, for which the half-maximal inhibitory concentration (IC50) in assay [1] is > 0.2 µM; in the assay with HT-29 it was > 20 µM; in the assay with MKN-45 it was > 20 µM; in the assay with HUVEC [2], > 20 µM.
Turning to `O=C1Nc2ccc(F)cc2/C1=C/c1ccc(-c2cn(-c3ccccc3F)nn2)cc1`, the IC50 in assay [1] amounted to 0.14 µM; with HT-29, 8.98 µM; in the assay with MKN-45, 8.51 µM; with HUVEC [2] it was 14.4 µM.
As for `Cc1ccccc1-n1cc(-c2ccc(C=C3C(=O)Nc4ccc(F)cc43)cc2)nn1`, the figures for the IC50 with HT-29, in the assay with MKN-45 and in the assay on HUVEC [2] were 5.87 µM, 7.21 µM and 8.63 µM, respectively.

Broadly, the IC50 is the midpoint of a concentration-inhibition curve.
